The results in this text go back to PubChem BioAssay AID449761 (Broad Institute, 2010).

Results filed as inconclusive are left out. Calls of active or inactive are those of the source.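 The calls were made as follows: active = compounds raising caspase signal with fitted AC50 no more than tenfold above the top tested dose; inconclusive = flat curve at 30 to 70% activity, or unusable fit; inactive = the rest.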 A value given as a limit tells only on which side of the number the result lay.

The experiment relates to MEF WT non-primed, caspase-Glo luminescence, 3 h. Description: caspase activity of non-primed cells – cell-based, caspase-Glo luminescence, 3 h, counter-screen for Bcl2-A1 inhibitor project, dose response (AID 449761). In a few lines: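 Assay system: Non-primed wild-type MEF cells; Quantity: 2500 cells per well; Doses: 100 nL compound added per well by pin transfer; Medium: RPMI-1640 plus 10% FBS; Detection: CaspaseGlo luminescence; Timing: 3 h compound at 37 °C, 1 h reagent at RT.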
`Cc1nn(-c2ccccc2)c(C)c1/C=N/NC(=O)CSc1nc2ccccc2c(=O)n1-c1ccc(Br)cc1`: the AC50 was 36 µM.

For `COc1cc2ncnc(NCc3ccc(F)cc3)c2cc1OC`, the AC50 is > 35 µM (inactive).

With `C=C1/C=C(\C)[C@](C)(O)C[C@H](O)CC(=O)[C@H](O)[C@@H](O)[C@H](C)C[C@H](C)OC(=O)/C(C)=C/CC/C=C/[C@@H]2O[C@H]2C[C@H](C)C1`, the AC50 was > 35 µM (inactive).

For the compound `O=C(NCCc1ccccc1)C(c1cccs1)N(C(=O)CCl)c1ccc(Cl)cc1` (stereo not drawn), the AC50 is 16.4 µM.

Regarding `CN(C)C/C=C(\c1ccc(Br)cc1)c1cccnc1`, the AC50 is > 35 µM (inactive).

As to `COc1ccc(C=C2C=C(C(C)(C)C)C(=O)C(C(C)(C)C)=C2)cc1OC`, the AC50 is 2.98 µM.

As to `CC(=O)Nc1ncnc2c1c(-c1ccc(Cl)cc1)nn2C(C)(C)C`, the AC50 was > 35 µM (inactive).

As to `COc1ccc(C2C(O)C(c3c[nH]c4ccccc34)=NN2C(=O)CCl)cc1` (stereo not drawn), the AC50 is 36.1 µM.

Take `Cc1ccc(C2(c3ccc(C)cc3)CC2C(=O)Nc2ccc([N+](=O)[O-])cc2O)cc1` (stereo not drawn): the AC50 is > 35 µM (inactive).

On to `COc1cc(C2CC(c3cccs3)=NN2C(=O)CCl)ccc1OC(F)F` (stereo not drawn), for which the AC50 was 32.9 µM.

Consider `NS(=O)(=O)c1ccc(N/N=C2/CCCCC2C2CCCCC2)c([N+](=O)[O-])c1` (stereo not drawn), for which the AC50 is 33.5 µM.

For `CCS(=O)(=O)c1ncc(Cl)c(C(=O)Nc2ccccc2OC)n1`, the AC50 is > 35 µM (inactive).

In the case of `Cc1cccc(Nc2nc(N)c([N+](=O)[O-])c(N3CCCC(C)C3)n2)c1` (stereo not drawn), the AC50 is > 35 µM (inactive).

In the case of `Cc1ccc2nc(N(CCCN(C)C)C(=O)c3ccc(S(=O)(=O)N4CCc5ccccc5C4)cc3)sc2c1`, the AC50 was > 35 µM (inactive).

In the case of `COc1ccccc1-c1cc(C(F)(F)F)nc(S(=O)(=O)CCCC(=O)N2CCOCC2)n1`, the half-maximal activity concentration (AC50) was 8.99 µM.

Turning to `O=C(COc1ccc(/C=N/NC(=O)c2cc3ccccc3o2)cc1Br)Nc1ccccc1`, the AC50 was 28.5 µM.

`COc1ccc2c(-c3cc4ccc(OCc5ccc(F)cc5)cc4oc3=O)cc(=O)oc2c1`: the AC50 was 23.9 µM.

Take `Cc1cc(NC(=O)CSc2nc3cc(Cl)ccc3c(=O)n2Cc2ccco2)no1`: the AC50 was > 35 µM (inactive).

On to `CCOc1cc(C(=O)CSc2nnc(CNc3ccc(Cl)cc3)o2)ccc1NC(=O)CC`, for which the concentration at half-maximal activity (AC50) is 16 µM.

Turning to `Cc1ccc(C(=O)/C=C/C(=O)c2ccc(C)cc2)cc1`, the AC50 was 5.73 µM.

In the case of `COc1cc2cnc(-c3ccccc3)c(-c3cccc(C(F)(F)F)c3)c2cc1OC`, the AC50 was > 35 µM (inactive).

On to `Cc1c(C=O)c(C=O)c(C)n1Cc1ccccc1`, for which the AC50 was > 35 µM (inactive).

As to `COc1ccc(NC(=O)C(=O)N/N=C\c2ccc(CNC(=O)C(=O)Nc3ccc(C)c(C)c3)o2)c(OC)c1`, the AC50 is 23.5 µM.

As for `O=C(COc1ccc(/C=N/NC(=O)c2cc3ccccc3o2)cc1Cl)Nc1ccccc1`, the AC50 was 9.56 µM.

Consider `Cc1ccc(NC(=S)NC(NC(=O)Cc2cccc3ccccc23)C(Cl)(Cl)Cl)cc1` (stereo not drawn), for which the concentration at half-maximal activity (AC50) is 22.9 µM.

Take `O=C(N=Nc1c(O)[nH]c2ccc([N+](=O)[O-])cc12)c1cc(-c2ccccc2Cl)nc2ccccc12`: the AC50 is > 35 µM (inactive).

As for `CCc1nnc(NC(=O)CSc2nc(-c3ccccc3)cc(-c3ccc(F)cc3)c2C#N)s1`, the AC50 was 32.2 µM.

In the case of `COC(=O)[C@@]1(C)CC[C@]2(C)CC[C@@]3(C)C(=CC(=O)C4[C@@]5(C)CC[C@H](O)C(C)(C)[C@@H]5CC[C@]43C)[C@H]2C1` (stereo partly drawn), the AC50 is > 35 µM (inactive).

`COc1cccc(C(=O)C(C#N)=C(SC)SC)c1`: the AC50 was > 35 µM (inactive).

Consider `CCOC(=O)CSC1=N/C(=C/c2ccc(-n3cncn3)cc2)C(=O)N1C(C)=O`, for which the AC50 was > 35 µM (inactive).

As to `O=C(Oc1cccc(/C=N/Nc2nc(Nc3ccccc3)nc(N3CCOCC3)n2)c1)c1ccco1`, the AC50 is > 35 µM (inactive).

For the compound `CC(C)(C)c1ccc2c(c1)OC(C(=O)N/N=C\c1ccc[nH]1)CO2` (stereo not drawn), the AC50 was > 35 µM (inactive).

Take `Cc1cc(C(=O)CCl)c(C)n1CCc1ccc(Cl)cc1`: the AC50 was > 35 µM (inactive).

For the compound `CC(=O)OC(C)(C)/C=C/C(=O)C(C)(O)C1[C@H](O)C[C@@]2(C)C3CC=C4C(CC[C@@H](O)C4(C)C)[C@]3(CO)C(=O)C[C@]12C` (stereo partly drawn), the AC50 was > 35 µM (inactive).

`Cc1cc(C)cc(NC(=O)/C(C#N)=C/c2cn(CC(=O)NCc3ccco3)c3ccccc23)c1`: the AC50 was 8.84 µM.

With `CCn1c(SCC(=O)c2ccccc2)nnc1-c1cc2cc(Br)ccc2o1`, the AC50 was > 35 µM (inactive).

As to `COc1ccc(-c2ccc3c(c2)S(=O)(=O)c2cccc(C(=O)NCc4cccc(OC(F)(F)F)c4)c2C3=O)cc1OC`, the concentration at half-maximal activity (AC50) is 8.54 µM.

In the case of `N#CC(C#N)=C1C=CC=CN1/C(=C\c1ccccc1Cl)C(=O)c1ccccc1`, the AC50 is 5.01 µM.

As for `CC1CCc2c(sc3nc(C(C)(C)C)nc(N4CCN(C(=O)CCl)CC4)c23)C1` (stereo not drawn), the concentration at half-maximal activity (AC50) was 13 µM.

With `CC(C)c1cccc(-c2ccc3c(c2)S(=O)(=O)c2cccc(C(=O)NCc4ccccc4Cl)c2C3=O)c1`, the AC50 is > 35 µM (inactive).

For `CCN(C(=O)CCN1C(=O)c2ccccc2S1(=O)=O)c1ccccc1`, the AC50 was > 35 µM (inactive).

For `CC(C)CCN(C(=O)Cc1ccc(Cl)c(Cl)c1)c1c(N)n(Cc2ccccc2)c(=O)[nH]c1=O`, the half-maximal activity concentration (AC50) is 14.6 µM.

`O=C(NN=C1c2ccccc2-c2ccccc21)c1cccc(Br)c1`: the AC50 was 35.6 µM.

Take `O=S1(=O)CCOC[C@H](CC2CCCCC2)N1Cc1cccc(Cl)c1`: the AC50 is > 35 µM (inactive).

Take `CC1=NNC(=O)/C1=C\c1cn(-c2ccccc2)nc1-c1cccs1`: the AC50 was 14.3 µM.

With `O=C(NCc1ccccc1Cl)c1cccc2c1C(=O)c1ccc(-c3ccc(OC(F)(F)F)cc3)cc1S2(=O)=O`, the AC50 was > 35 µM (inactive).

As for `CC(C)c1cccc(-c2ccc3c(c2)S(=O)(=O)c2cccc(C(=O)NC4CCCC4)c2C3=O)c1`, the AC50 is > 35 µM (inactive).

`COc1ccc(C2Nc3ccc4ccccc4c3-c3c2c(=O)oc2ccccc32)cc1` (stereo not drawn): the AC50 is 18 µM.

As to `O=C(Nc1ccc([N+](=O)[O-])cc1)C(Cc1ccccc1)N1C(=O)c2cccc3cccc(c23)C1=O` (stereo not drawn), the AC50 was > 35 µM (inactive).

With `COc1cc(NC(=O)c2ccc(C)cc2C)ccc1NC(=O)c1cc2ccccc2o1`, the half-maximal activity concentration (AC50) was 30.4 µM.

On to `CCOc1cc(/C=N/Nc2cc(C)nc(-n3nc(C)cc3C)n2)ccc1O`, for which the AC50 was > 35 µM (inactive).

Consider `COc1ccc(S(=O)(=O)N2CC(O)CC2C(=O)OCC(=O)Nc2ccc(Cl)cn2)cc1` (stereo not drawn), for which the AC50 was > 35 µM (inactive).

As for `Cc1cc(=O)[nH]c(SCC(=O)Nc2ccc(Br)cc2)c1C#N`, the AC50 is > 35 µM (inactive).

For the compound `CC1CC(C)CN(C(=O)c2ccc(-c3ccc([N+](=O)[O-])cc3)o2)C1` (stereo not drawn), the AC50 was > 35 µM (inactive).

Take `Nc1nc(F)nc2c1ncn2[C@@H]1O[C@H](CO)[C@@H](O)[C@H]1O`: the AC50 is > 35 µM (inactive).

Regarding `COC(=O)c1ccc2c(c1)C(C)(C)C(/C=C/c1ccccc1O)=[N+]2C`, the AC50 was 8.57 µM.

For `CCOC(=O)N1C(=O)[C@@](c2ccc(Cl)cc2)(C(C)C)N1C(=O)OCC`, the AC50 is > 35 µM (inactive).

As for `CC(C)(C)[C@H](N)C(=O)N[C@H]1CCC2C3CC=C4C[C@@H](O)CC[C@]4(C)C3CC[C@@]21C` (stereo partly drawn), the AC50 was > 35 µM (inactive).

`O=C(CCl)N=c1sccn1Cc1ccccc1Cl`: the AC50 was > 35 µM (inactive).

As for `O=C(/C=C/c1ccc(F)cc1)NC(=S)Nc1ccccc1C(=O)NC1CCCCC1`, the AC50 was > 35 µM (inactive).

Regarding `CCc1nn(-c2cc(Oc3cccc4ccccc34)nc(-c3ccccc3)n2)c(N)c1C#N`, the AC50 was > 35 µM (inactive).

On to `Cc1ccc(CS(=O)(=O)c2ncc(Cl)c(C(=O)Nc3nnc(C(C)C)s3)n2)cc1`, for which the AC50 is > 35 µM (inactive).

For `CC(=O)[C@]1(O)Cc2c(O)c3c(c(O)c2[C@@H](O[C@H]2C[C@H](N)[C@H](O)[C@H](C)O2)C1)C(=O)c1ccccc1C3=O`, the AC50 is > 35 µM (inactive).

For the compound `COc1cc(SC#N)ccc1N=Cc1c(C)[nH]n(-c2ccc(C)cc2)c1=O`, the half-maximal activity concentration (AC50) is 34.5 µM.

Take `Cc1occc1-c1nnc(SCC(=O)NCCc2ccccc2)n1Cc1ccccc1`: the AC50 was > 35 µM (inactive).

Regarding `CCOc1ccc(OCC(=O)N(CCC2=CCCCC2)c2c(N)n(Cc3ccccc3)c(=O)[nH]c2=O)cc1`, the half-maximal activity concentration (AC50) was 26.8 µM.

With `CCOC(=O)C(C(=O)OCC)c1cc(Br)c2noc3c2c1C(=O)c1ccccc1-3`, the AC50 was 8.67 µM.

Consider `Cc1ccc(C)c(S(=O)(=O)NCC(=O)Nc2sc3c(c2C(N)=O)CCC(C)C3)c1` (stereo not drawn), for which the AC50 is > 35 µM (inactive).

As for `CC(=O)Nc1ccc(NC(=O)C(C)OC(=O)/C=C/c2cn(-c3ccccc3)nc2-c2cccnc2)cc1` (stereo not drawn), the AC50 is 25 µM.

Regarding `CCOc1cc(/C=C2/C(=N)N3C=CSC3=NC2=O)ccc1OCCCOc1ccccc1C`, the AC50 was 8.09 µM.

For `COc1ccc(-c2oc(=O)c3cc(OC)c(OC)cc3c2/C=C/c2cccc([N+](=O)[O-])c2)cc1`, the AC50 was > 35 µM (inactive).

As to `Cc1cccc(NC(=O)CSc2nc(C)c(CC(=O)c3ccc(Br)cc3)c(C)c2C#N)c1C`, the AC50 is > 35 µM (inactive).

For `CCSc1nnc(NC(=O)c2nc(S(=O)(=O)Cc3ccc(F)cc3)ncc2Cl)s1`, the AC50 is > 35 µM (inactive).

As to `CCOC(=O)/C(=C\c1ccc(OC(F)F)cc1)C1=Nn2c(nnc2-c2ccc(Cl)cc2)SC1`, the concentration at half-maximal activity (AC50) was 4.15 µM.

In the case of `COC(=O)CSc1nc(N)c2c3c(sc2n1)C(c1ccccc1)SC(c1ccccc1)C3` (stereo not drawn), the AC50 is > 35 µM (inactive).

`C/C1=C\[C@@H](C)C/C=C/[C@H]2[C@@H]3O[C@]3(C)[C@@H](C)[C@H]3[C@H](Cc4c[nH]c5ccccc45)NC(=O)[C@]32C(=O)/C=C/C(=O)[C@@H]1O`: the AC50 was 8.71 µM.

For the compound `COc1ccc(C2CC(c3c(O)cc(C)oc3=O)=NCCS2)c(OC)c1` (stereo not drawn), the AC50 was > 35 µM (inactive).

As to `COc1ccc(-c2nc(NC(=O)c3n[nH]c(=O)c4ccccc34)sc2C)cc1`, the AC50 is > 35 µM (inactive).

Broadly, the AC50 is the midpoint of the concentration-response curve, whichever way the signal moves.
